# From ChEMBL document CHEMBL1123732, “Flavones. 1. Synthesis and antihypertensive activity of (3-phenylflavonoxy)propanolamines without beta-adrenoceptor antagonism” (J Med Chem, 1987)
# Active and inactive are the calls of the source. The calls are words filed in the database; no cut-off is given here.
# Tests used:
# Rattus norvegicus [1] = assay: Percentage of fall in systolic blood pressure (SBP) at the following hours after dosing at 75 mg/kg (po) at 7.5 hr in spontaneously hypertensive rats(SHR) NS means not significant; type: functional, organism-based; parameters: dose 75 mg/kg; conditions: Artery
# Summary of the method: (§1)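 Male spontaneously hypertensive rats (Wistar-Kyoto strain), unanesthetized, dosed orally; systolic pressure measured by indirect tail cuff. Before each reading, rats warmed at 35-37 °C for 15-20 min to dilate the caudal artery. Five rats per treatment group; result is percentage fall in systolic pressure versus untreated control. Significance tested against control.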
# Rattus norvegicus [2] = assay: Percentage of fall in systolic blood pressure (SBP) at the following hours after dosing at 75 mg/kg (po) at 24 hr in spontaneously hypertensive rats(SHR); NS means not significant; type: functional, organism-based; parameters: dose 75 mg/kg; conditions: Artery; summary of the method: as §1
# Adrenergic receptor beta = Adrenergic receptor beta (Rattus norvegicus, UniProt P18090+P10608+P26255); assay: Evaluated for beta-receptor affinity, determined in rat brain membrane fraction with [3H]- dihydroalprenolol; type: cell membranes
# Summary of the method: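 Rat brain with cerebellum removed, homogenized in ice-cold 50 mM Tris-HCl pH 8.0 and spun at 50000g for 15 min, pellet washed once more the same way. Binding used 0.4-0.6 mg protein, 1 nM [3H]dihydroalprenolol, 50 mM Tris pH 8.0, and 5-10 competitor concentrations. IC50 read visually from a semilog plot; Ki from Cheng-Prusoff with KD approximately 1 nM.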
# Rattus norvegicus [3] = assay: Percentage of fall in systolic blood pressure (SBP) at the following hours after dosing at 75 mg/kg (po) at 2 hr in spontaneously hypertensive rats(SHR); NS means not significant; type: functional, organism-based; parameters: dose 75 mg/kg; conditions: Artery; summary of the method: as §1
# Rattus norvegicus [4] = assay: Percentage of fall in systolic blood pressure (SBP) at the following hours after dosing at 75 mg/kg (po) at 5 hr in spontaneously hypertensive rats(SHR); NS means not significant; type: functional, organism-based; parameters: dose 75 mg/kg; conditions: Artery; summary of the method: as §1
# Rattus norvegicus [5] = assay: […] systolic blood pressure (SBP) for compound-treated group relative to the value for untreated control at 75 mg/kg dose (po) in spontaneously hypertensive rats(SHR); type: functional, Artery; summary of the method: as §1
# Rattus norvegicus [6] = assay: […] systolic blood pressure (SBP) for compound-treated group relative to the value for untreated control at 8 mg/kg dose (po) in spontaneously hypertensive rats(SHR); type: functional, Artery; summary of the method: as §1
# Rattus norvegicus [7] = assay: Evaluated for the percentage inhibition of the depressor response of isoproterenol (0.25 mg/kg, iv) in spontaneously hypertensive rats at 150 mg/kg peroral dose
# Rattus norvegicus [8] = assay: Percentage of fall in systolic blood pressure (SBP) at the following hours after dosing at 17 mg/kg (po) at 2 hr in spontaneously hypertensive rats(SHR); NS mmeans not significant; type: functional, organism-based; parameters: dose 17 mg/kg; conditions: Artery; summary of the method: as §1
# Rattus norvegicus [9] = assay: Percentage of fall in systolic blood pressure (SBP) at the following hours after dosing at 17 mg/kg (po) at 7.5 hr in spontaneously hypertensive rats(SHR); type: functional, Artery; summary of the method: as §1
# Rattus norvegicus [10] = assay: Percentage of fall in systolic blood pressure (SBP) at the following hours after dosing at 17 mg/kg (po) at 24 hr in spontaneously hypertensive rats(SHR); type: functional, Artery; summary of the method: as §1
# Rattus norvegicus [11] = assay: Percentage of fall in systolic blood pressure (SBP) at the following hours after dosing at 8 mg/kg (po) at 7.5 hr in spontaneously hypertensive rats(SHR); type: functional, Artery; summary of the method: as §1
# Rattus norvegicus [12] = assay: Percentage of fall in systolic blood pressure (SBP) at the following hours after dosing at 8 mg/kg (po) at 24 hr in spontaneously hypertensive rats(SHR); type: functional, Artery; summary of the method: as §1
# Rattus norvegicus [13] = assay: […] systolic blood pressure (SBP) for compound-treated group relative to the value for untreated control at 17 mg/kg dose (po) in spontaneously hypertensive rats(SHR); type: functional, Artery; summary of the method: as §1
# Rattus norvegicus [14] = assay: Percentage of fall in systolic blood pressure (SBP) at the following hours after dosing at 17 mg/kg (po) at 5 hr in spontaneously hypertensive rats(SHR); type: functional, Artery; summary of the method: as §1
# Rattus norvegicus [15] = assay: Percentage of fall in systolic blood pressure (SBP) at the following hours after dosing at 8 mg/kg (po) at 5 hr in spontaneously hypertensive rats(SHR); type: functional, Artery; summary of the method: as §1
# Rattus norvegicus [16] = assay: Percentage of fall in systolic blood pressure (SBP) at the following hours after dosing at 8 mg/kg (po) at 2 hr in spontaneously hypertensive rats(SHR); NS means not significant; type: functional, organism-based; parameters: dose 8 mg/kg; conditions: Artery; summary of the method: as §1
# Rattus norvegicus [17] = assay: Percentage of fall in systolic blood pressure (SBP) at the following hours after dosing at 75 mg/kg (po) at 7.5 hr in spontaneously hypertensive rats(SHR); type: functional, Artery; summary of the method: as §1
# Rattus norvegicus [18] = assay: Evaluated for the percentage inhibition of the depressor response of isoproterenol (0.25 mg/kg, iv) in spontaneously hypertensive rats at 150 mg/kg peroral dose; NI means no inhibition at 10 mg/kg, iv
# Rattus norvegicus [19] = assay: Percentage of fall in systolic blood pressure (SBP) at the following hours after dosing at 75 mg/kg (po) at 24 hr in spontaneously hypertensive rats(SHR); type: functional, Artery; summary of the method: as §1
# Rattus norvegicus [20] = assay: Percentage of fall in systolic blood pressure (SBP) at the following hours after dosing at 75 mg/kg (po) at 2 hr in spontaneously hypertensive rats(SHR); type: functional, Artery; summary of the method: as §1
# Rattus norvegicus [21] = assay: Percentage of fall in systolic blood pressure (SBP) at the following hours after dosing at 75 mg/kg (po) at 5 hr in spontaneously hypertensive rats(SHR); type: functional, Artery; summary of the method: as §1
# Rattus norvegicus [22] = assay: Percentage of fall in systolic blood pressure (SBP) at the following hours after dosing at 75 mg/kg (po) at 7.5 hr in spontaneously hypertensive rats(SHR); NS means not significant; type: functional, organism-based; parameters: dose 75 mg/kg; conditions: Artery; summary of the method: as §1
Compound,Ki (Adrenergic receptor beta),Decrease in SBP (Rattus norvegicus [2]),Decrease in SBP (Rattus norvegicus [3]),Decrease in SBP (Rattus norvegicus [4]),SBP (Rattus norvegicus [5]),Decrease in SBP (Rattus norvegicus [17]),inhibition (Rattus norvegicus [18]),Decrease in SBP (Rattus norvegicus [19]),Decrease in SBP (Rattus norvegicus [20]),Decrease in SBP (Rattus norvegicus [21]),further results
CCC(C)NCC(O)COc1ccc2c(=O)c(-c3ccccc3)c(-c3ccccc3)oc2c1 (stereo unspecified),,,,,210 mmHg,19%,inactive,19%,12%,18%,
CCCCCNCC(O)COc1ccc2c(=O)c(-c3ccccc3)c(-c3ccccc3)oc2c1 (stereo unspecified),,inactive,inactive,inactive,191 mmHg,,,,,,Decrease in SBP (Rattus norvegicus [22]): inactive
CCCN(C)CC(O)COc1ccc2c(=O)c(-c3ccccc3)c(-c3ccccc3)oc2c1.O=C(O)/C=C\C(=O)O (stereo unspecified),,,,,199 mmHg,10%,inactive,18%,7%,9%,

# Further lines, with some results ahead:
Ki (Adrenergic receptor beta),Compound,Decrease in SBP (Rattus norvegicus [2]),Decrease in SBP (Rattus norvegicus [3]),Decrease in SBP (Rattus norvegicus [4]),SBP (Rattus norvegicus [5]),Decrease in SBP (Rattus norvegicus [17]),inhibition (Rattus norvegicus [18]),Decrease in SBP (Rattus norvegicus [19]),Decrease in SBP (Rattus norvegicus [20]),Decrease in SBP (Rattus norvegicus [21]),further results
> 0.00005 M,CC(C)(C)NCC(O)COc1ccc2c(=O)c(-c3ccccc3)c(-c3ccccc3)oc2c1.Cl (stereo unspecified),inactive,inactive,inactive,196 mmHg,,,,,,Decrease in SBP (Rattus norvegicus [1]): inactive
> 0.00005 M,CCCNCC(O)COc1ccc2c(=O)c(-c3ccccc3)c(-c3ccccc3)oc2c1 (stereo unspecified),,,,,,,,,,SBP (Rattus norvegicus [6]): 191 mmHg; inhibition (Rattus norvegicus [7]): inactive; Decrease in SBP (Rattus norvegicus [8]): inactive; Decrease in SBP (Rattus norvegicus [9]): 20%; Decrease in SBP (Rattus norvegicus [10]): 14%; Decrease in SBP (Rattus norvegicus [11]): 16%; Decrease in SBP (Rattus norvegicus [12]): 10%; SBP (Rattus norvegicus [13]): 198 mmHg; Decrease in SBP (Rattus norvegicus [14]): 11%; Decrease in SBP (Rattus norvegicus [15]): 12%; Decrease in SBP (Rattus norvegicus [16]): inactive
> 0.00005 M,CCCCNCC(O)COc1ccc2c(=O)c(-c3ccccc3)c(-c3ccccc3)oc2c1 (stereo unspecified),inactive,inactive,inactive,199 mmHg,11%,,,,,
